Series [1] deals with Trichoplusia ni. The experiment in a line: Oviposition deterrent activity against adult female Trichoplusia ni (cabbage looper) moths introduced along with male moths into oviposition cage containing compound pretreated cabbage leaves assessed as eggs laying on the leaf disks at 0.25% after 48 hr. Format: functional. In short, it runs like this: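 Choice test: one male and one female moth were caged with a control and a treated cabbage leaf (~100-110 cm²). Each side was sprayed with 0.5 mL MeOH or methanolic test solution at 0.25%. Values are mean ± SE, N = 35-40.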

The subject of series [2] is Trichoplusia ni. The series is described as follows: Feeding deterrent activity against freshly molted third-instar larval stage of Trichoplusia ni (cabbage looper) in compound pretreated cabbage leaves at 50 ug/cm2 after 3 to 5 hr by leaf disk choice bioassay. It counts as functional. In short, it runs like this: (§1)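 Leaf-disk choice test on greenhouse cabbage (Stonehead) leaves from 5-6-week plants. Freshly molted third-instar T. ni from a diet-reared colony (>50 generations) were starved 4-5 h. One disk had 10 μL test solution painted on each side, the other carrier solvent only. There were 25 larvae per treatment. Run ended at ~50% control disk eaten (3-5 h). Deterrence = (C−T)/(C+T)×100 from consumed areas.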

Series [3] concerns Trichoplusia ni. The following applies: in vivo, 24 h.
In series [4] the test system is Trichoplusia ni. The experiment in a line: Feeding deterrent activity against freshly molted third-instar larval stage of Trichoplusia ni (cabbage looper) in compound pretreated cabbage leaves after 3 to 5 hr by leaf disk choice bioassay. Format: functional, organism-based. The essentials: as §1

`C=CCc1cc(OC)ccc1OCC`: the Activity in the series with Trichoplusia ni [1] is given as 64%; with Trichoplusia ni [2], 66%. The mortality in the series with Trichoplusia ni [3] is listed as 3.3%. In addition, the DC50 in the series on Trichoplusia ni [4] was 22 microg/cm2.
In the same order, the values of `CCN(CC)C(=O)c1cccc(C)c1` [DIETHYLTOLUAMIDE] are 23%, 60%, 7% and 47 microg/cm2.
Turning to `C=CCc1ccc(OCCC(C)C)c(OC)c1` [ISOPENTYLEUGENOL], the Activity was 9% in the series on Trichoplusia ni [1] and 86% with Trichoplusia ni [2]. Moreover, the mortality in the series with Trichoplusia ni [3] was determined as 28%. Also, the DC50 in the series with Trichoplusia ni [4] was determined as 25 microg/cm2.
In the same order, the values of `C=CCc1cccc(OCC)c1OC` are 32%, 100%, 17% and 15.5 microg/cm2.
As to `C=CCc1cc(OCCC(C)C)ccc1OCC`, the values for the Activity with Trichoplusia ni [1] and in the series on Trichoplusia ni [2] were 64% and 66%, respectively. The mortality in the series on Trichoplusia ni [3] was found to be 3.3%. The DC50 with Trichoplusia ni [4] is 22 microg/cm2.
In the same order, the values of `C=CCc1cc(OCC)ccc1OC` are 37%, 68%, 17% and 19 microg/cm2.
Take `C=CCc1cc(OCC)ccc1OCCC`: the figures for the Activity with Trichoplusia ni [1] and in the series on Trichoplusia ni [2] were 21% and 65%, respectively. The same molecule had a mortality with Trichoplusia ni [3] of 17%. For the same molecule, in the series with Trichoplusia ni [4], the DC50 stood at 33 microg/cm2.
As to `C=CCc1cc(OCC)ccc1OCC`, the Activity in the series with Trichoplusia ni [1] is on record as 64%; in the series on Trichoplusia ni [2], 66%. This molecule also had a mortality in the series on Trichoplusia ni [3] of 3.3%. In the series with Trichoplusia ni [4], the DC50 is listed as 22 microg/cm2.
On the same counts, the results for `C=CCc1cccc(OCCCC)c1OCC` are 31%, 100%, 27% and 20 microg/cm2.
Regarding `C=CCc1cc(OCC)ccc1O`, the Activity in the series on Trichoplusia ni [1] and in the series on Trichoplusia ni [2] was 51% each time. This molecule also showed a mortality with Trichoplusia ni [3] of 3.3%. Also, the DC50 in the series with Trichoplusia ni [4] turned out to be 57 microg/cm2.
Regarding `C=CCc1cc(OCCC(C)C)ccc1OC`, the Activity in the series on Trichoplusia ni [1] is reported as 37%; in the series on Trichoplusia ni [2], 68%. For the same molecule, the mortality in the series on Trichoplusia ni [3] worked out at 17%. Besides, the DC50 in the series on Trichoplusia ni [4] came to 19 microg/cm2.
For the molecule `C=CCc1cc(OCCC(C)C)ccc1O`, the Activity in the series with Trichoplusia ni [1] and in the series on Trichoplusia ni [2] was 51% in each case. Moreover, the mortality in the series with Trichoplusia ni [3] is on record as 3.3%. Also, the DC50 with Trichoplusia ni [4] was 57 microg/cm2.
In the case of `C=CCOc1ccccc1OCCCC` [1-allyloxy-2-butoxybenzene], the Activity with Trichoplusia ni [1] was 35%; with Trichoplusia ni [2], 92%. In the series on Trichoplusia ni [3], the mortality amounted to 19%. In addition, the DC50 in the series with Trichoplusia ni [4] worked out at 17 microg/cm2.
Consider `C=CCc1cccc(OCCC)c1OCC`, for which the Activity is recorded as 31% in the series with Trichoplusia ni [1] and 100% in the series with Trichoplusia ni [2]. The molecule further yielded a mortality in the series on Trichoplusia ni [3] of 27%. For the same molecule, the DC50 in the series on Trichoplusia ni [4] came to 20 microg/cm2.
For `C=CCc1ccc(OCCCC)c(OC)c1` [N-BUTYLEUGENOL], the values for the Activity with Trichoplusia ni [1] and in the series with Trichoplusia ni [2] were 34% and 92%, respectively. In the series on Trichoplusia ni [3], this molecule showed a mortality of 15%. In the series with Trichoplusia ni [4], the DC50 is 12 microg/cm2.
Regarding `C=CCc1cccc(OCCCC)c1OC`, the Activity was 32% in the series with Trichoplusia ni [1] and 100% in the series with Trichoplusia ni [2]. This molecule showed a mortality with Trichoplusia ni [3] of 17%. The DC50 in the series with Trichoplusia ni [4] is 15.5 microg/cm2.
Regarding `C=CCc1cc(OCCC)ccc1OCC`, the values for the Activity with Trichoplusia ni [1] and with Trichoplusia ni [2] were 64% and 66%, respectively. In the series on Trichoplusia ni [3], the mortality came out at 3.3%. Besides, in the series with Trichoplusia ni [4], the DC50 is on record as 22 microg/cm2.
In the same order, the values of `C=CCc1cc(OCCC)ccc1O` are 51%, 51%, 3.3% and 57 microg/cm2.
In the same order, the values of `C=CCc1cc(OCCC)ccc1OCCC` are 21%, 65%, 17% and 33 microg/cm2.
On the same counts, the results for `C=CCc1cc(OCC)ccc1OCCC(C)C` are 20%, 83%, 27% and 15 microg/cm2.
As to `CCCOc1ccc(OCC)cc1` [4-ETHOXY-1-PROPOXYBENZENE], the figures for the Activity in the series with Trichoplusia ni [1] and with Trichoplusia ni [2] were 10% and 100%, respectively. This molecule showed a mortality with Trichoplusia ni [3] of 17%. The DC50 in the series with Trichoplusia ni [4] came to 33.3 microg/cm2.
For the molecule `C=CCc1cc(OCCCC)ccc1O`, the Activity in the series on Trichoplusia ni [1] and with Trichoplusia ni [2] was 51% each time. The mortality in the series with Trichoplusia ni [3] is given as 3.3%. Moreover, the DC50 in the series with Trichoplusia ni [4] was determined as 57 microg/cm2.
For `C=CCOc1cccc(OC)c1`, the Activity is recorded as 9% with Trichoplusia ni [1] and 66% with Trichoplusia ni [2]. The molecule further gave a mortality with Trichoplusia ni [3] of 33%. For the same molecule, in the series on Trichoplusia ni [4], the DC50 came out at 34 microg/cm2.
Turning to `C=CCc1cccc(OC)c1OCC`, the Activity came to 31% in the series on Trichoplusia ni [1] and 100% in the series with Trichoplusia ni [2]. Further, the mortality with Trichoplusia ni [3] is 27%. Further, in the series on Trichoplusia ni [4], the DC50 was 20 microg/cm2.
`C=CCc1ccc(OCC)c(OC)c1` [ETHYLEUGENOL]: the values for the Activity in the series with Trichoplusia ni [1] and in the series on Trichoplusia ni [2] were 18% and 51%, respectively. In the series on Trichoplusia ni [3], this molecule registered a mortality of 35%. The DC50 in the series on Trichoplusia ni [4] is 50 microg/cm2.
For `C=CCc1cccc(OCCCC)c1O`, the values for the Activity in the series with Trichoplusia ni [1] and in the series with Trichoplusia ni [2] were 7% and 100%, respectively. In the series with Trichoplusia ni [3], this molecule had a mortality of 17%. The DC50 in the series with Trichoplusia ni [4] was determined as 20.6 microg/cm2.
`C=CCc1cc(OCCC(C)C)ccc1OCCC`: the values for the Activity in the series with Trichoplusia ni [1] and in the series on Trichoplusia ni [2] were 21% and 65%, respectively. In the series with Trichoplusia ni [3], this molecule came in with a mortality of 17%. The DC50 with Trichoplusia ni [4] stood at 33 microg/cm2.
Consider `CCCOc1ccc2c(c1)CC(C)O2` (stereo unspecified), for which the Activity in the series on Trichoplusia ni [1] is -12%; with Trichoplusia ni [2], 100%. For the same molecule, in the series on Trichoplusia ni [3], the mortality is 1%. Further, in the series on Trichoplusia ni [4], the DC50 is given as 16 microg/cm2.
Take `C=CCc1cccc(OCC)c1O`: the Activity in the series on Trichoplusia ni [1] worked out at 7%; in the series on Trichoplusia ni [2], 100%. Further, the mortality in the series on Trichoplusia ni [3] is on record as 17%. The DC50 in the series with Trichoplusia ni [4] is reported as 20.6 microg/cm2.
In the same order, the values of `C=CCOc1ccc(CC=C)cc1OC` [ALLYLEUGENOL] are 16%, 86%, 18% and 15 microg/cm2.
On the same counts, the results for `C=CCOc1ccc(OC)cc1` [1-allyloxy-4-methoxybenzene] are 13%, 62%, 6% and 30 microg/cm2.
In the same order, the values of `C=CCc1cc(OCCCC)ccc1OC` are 37%, 68%, 17% and 19 microg/cm2.
`C=CCc1cccc(OCCC(C)C)c1OC`: the Activity with Trichoplusia ni [1] is listed as 32%; in the series with Trichoplusia ni [2], 100%. The mortality in the series with Trichoplusia ni [3] was determined as 17%. Also, in the series on Trichoplusia ni [4], the DC50 came out at 15.5 microg/cm2.
Take `C=CCc1cc(OCCCC)ccc1OCC`: the Activity amounted to 64% in the series on Trichoplusia ni [1] and 66% with Trichoplusia ni [2]. In addition, the mortality with Trichoplusia ni [3] was found to be 3.3%. For the same molecule, the DC50 in the series on Trichoplusia ni [4] came out at 22 microg/cm2.
In the case of `C=CCc1cccc(OC)c1O`, the Activity in the series on Trichoplusia ni [1] came to 7%; in the series with Trichoplusia ni [2] it was 100%. In the series on Trichoplusia ni [3], this molecule displayed a mortality of 17%. For the same molecule, the DC50 with Trichoplusia ni [4] is 20.6 microg/cm2.
On to `C=CCc1cccc(OCCC)c1O`, for which the Activity with Trichoplusia ni [1] stood at 7%; with Trichoplusia ni [2], 100%. In addition, the mortality with Trichoplusia ni [3] is given as 17%. In addition, the DC50 in the series with Trichoplusia ni [4] worked out at 20.6 microg/cm2.
In the same order, the values of `C=CCc1cccc(OCC)c1OCC` are 31%, 100%, 27% and 20 microg/cm2.
`C=CCc1ccc(OCCC)c(OC)c1` [PROPYLEUGENOL]: the Activity turned out to be 29% in the series with Trichoplusia ni [1] and 84% in the series on Trichoplusia ni [2]. This molecule also yielded a mortality with Trichoplusia ni [3] of 37%. Further, in the series with Trichoplusia ni [4], the DC50 was found to be 19 microg/cm2.
On the same counts, the results for `COc1cccc(OCCC(C)C)c1` [1-isopentyloxy-3-methoxybenzene] are 30%, 89%, 30% and 29 microg/cm2.
In the same order, the values of `C=CCc1cccc(OC)c1OC` are 32%, 100%, 17% and 15.5 microg/cm2.
As to `C=CCc1cc(OC)ccc1OCCC`, the results for the Activity in the series with Trichoplusia ni [1] and in the series with Trichoplusia ni [2] were 7% and 92%, respectively. In the series with Trichoplusia ni [3], this molecule had a mortality of 6.4%. In the series with Trichoplusia ni [4], the DC50 turned out to be 9.4 microg/cm2.
On the same counts, the results for `C=CCc1cc(OCCCC)ccc1OCCC` are 21%, 65%, 17% and 33 microg/cm2.
Turning to `C=CCc1cccc(OCCC)c1OC`, the values for the Activity in the series on Trichoplusia ni [1] and in the series with Trichoplusia ni [2] were 32% and 100%, respectively. The mortality with Trichoplusia ni [3] turned out to be 17%. In addition, in the series on Trichoplusia ni [4], the DC50 amounted to 15.5 microg/cm2.
Regarding `C=CCc1cccc(OCCC(C)C)c1O`, the Activity was 7% in the series with Trichoplusia ni [1] and 100% with Trichoplusia ni [2]. The same molecule showed a mortality in the series with Trichoplusia ni [3] of 17%. For the same molecule, the DC50 with Trichoplusia ni [4] was found to be 20.6 microg/cm2.

Usually mortality stands for the share of the test organisms that died. A higher mortality goes with fewer survivors.

(Values after ChEMBL document CHEMBL3044971, “Dialkoxybenzene and dialkoxyallylbenzene feeding and oviposition deterrents against the cabbage looper, Trichoplusia ni: potential insect behavior control agents” (J Agric Food Chem, 2010).)
